Screening results deposited in PubChem by several laboratories.
CHOP inhibitor: inhibitors of CHOP promoter induction, primary screen, cell-based, unfolded protein response, luciferase reporter; AID 2732, 2010; actives 3.8% (n = 220,000); inhibition, % at 10 µM; CHO-K1 CHOP-promoter luciferase, tunicamycin-induced, 15-18 h;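 active = compounds that reduced the stress-induced luciferase reporter signal by more than about 70% of percent inhibition, limit read from the data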
Jurkat NFkB inh: inhibitors of induced NF-kB luciferase reporter, primary screen, TCR NF-kB activation inhibitor project, cell-based, luminescence, uHTS; Jurkat, PMA/ionomycin-induced NF-kB luciferase reporter; actives 0.53% (n = 330,000); inhibition, % at 4 µM; in the data active = inhibition above about 50%
UPR CHOP act: activators of apoptotic CHOP UPR arm, primary screen, cell-based, CHO-CHOP luciferase reporter, luminescence, uHTS; UPR activation; percent of tunicamycin response over DMSO baseline; activation, % at 10 µM; actives 0.34% (n = 330,000); AID 449763, 2010;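 active = at 10 µM dose, activation of 40% or more, normalized to positive control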
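System: CHO-CHOP luciferase reporter cell line | Buffer or medium: F12 medium containing 10% fetal bovine serum | Doses: One dose, 10 µM in 0.5% DMSO | Times: 6 h compound exposure at 37 °C after overnight seeding | Signal: Luciferase luminescence | Read-out: % activation vs tunicamycin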
697 NFkB inh: inhibitors of PMA/ionomycin-induced NF-kB reporter, 697 cells, primary screen, B-cell NF-kB inhibitor project, cell-based, luminescence, uHTS | actives 0.33% (n = 330,000) | AID 435022, 2010 | 697 B-cell NF-kB luciferase reporter, 16 h | inhibition, % at 4 µM; in the data active = inhibition above about 35%
UPR XBP1 act: activators of adaptive XBP1 UPR arm, primary screen, cell-based, CHO-XBP1 luciferase reporter, luminescence, uHTS; actives 0.33% (n = 330,000); activation, % at 20 µM; AID 463104, 2010; IRE1-XBP1 UPR activation; percent of tunicamycin response, DMSO as zero;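 active = versus positive control, 20 µM dose yields 30% or more activation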
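incubation = overnight seeding at 37 °C, 6 h compound treatment at 37 °C | assay system = CHO-XBP1 cells stably carrying IRE1-XBP1-driven luciferase reporter | input = 1000 cells per well | detection = luciferase luminescence | dosing = single point, 20 µM final compound, 1% DMSO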
Gli-Sufu block: Gli-Sufu pathway antagonists, primary screen, luciferase luminescence, Sufu-KO-LIGHT cells, uHTS. Sufu-KO-LIGHT fibroblasts, Gli luciferase reporter luminescence. actives 0.74% (n = 340,000). inhibition, % at 5 µM. AID 588413, 2011;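 active = inhibition above about 55%, limit read from the data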
Jurkat NFkB conf: PMA/ionomycin-induced NF-kB reporter inhibitors, Jurkat retest, confirmation, T-cell NF-kB inhibitor project, cell-based, luminescence, single concentration; shares compounds with Jurkat NFkB inh; Jurkat NF-kB luciferase, 16 h; inhibition, % at 4 µM; actives 27% (n = 2,700); AID 435020, 2010;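 active = inhibition reaching about 45% at 4 µM in either replicate, limit read from the data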
697 NFkB conf: PMA/ionomycin-induced NF-kB reporter inhibitors, 697 retest, confirmation, B-cell NF-kB inhibitor project, cell-based, luminescence, single concentration; AID 449746, 2010; 697 B-cell NF-kB luciferase, 16 h; shares compounds with 697 NFkB inh; actives 35% (n = 2,000); inhibition, % at 4 µM; in the data active = inhibition mostly above about 28%, no sharp cut-off; inactive = mostly below about 22%
Hits are given with their value; 0 = inactive; - = no result shown. Shown are actives, neighbours in structure and some others; about 3.9% of the full set was active somewhere.

SMILES	CHOP inhibitor	Jurkat NFkB inh	UPR CHOP act	697 NFkB inh	UPR XBP1 act	Gli-Sufu block	Jurkat NFkB conf	697 NFkB conf
CCCCCc1ccc(OCCC[n+]2ccccc2)c(CCCCC)c1	0	63	0	60	0	83	55	57
Cc1noc(C)c1S(=O)(=O)N1CCCC(C(=O)NCc2ccccc2Cl)C1 (configuration not stated)	-	0	0	0	0	0	-	-
O=C(N=c1nc2ccccn2s1)c1ccccc1	-	0	0	0	0	0	0	0
Cc1nc2c(-c3ccc(F)cc3)cnn2c(N)c1-c1ccc(F)cc1	-	0	0	0	0	0	-	0
Nc1c(-c2cccs2)cnc2c(-c3ccc(F)cc3)cnn12	-	0	0	0	0	0	-	0
CC(C)Cc1nnc(NC(=O)C2CC(=O)N(c3ccc4c(c3)OCCO4)C2)s1 (configuration not stated)	-	0	0	0	0	0	-	-
c1ccc2nc(-c3nc4ccccc4[nH]3)ccc2c1	0	0	0	0	0	0	-	0
Cc1ccc(NC(=O)CSc2nncn2N)cc1C	-	0	0	0	0	0	-	-
Fc1ccc(-c2cn3cc(C(F)(F)F)cc(Cl)c3n2)cc1	0	0	0	0	0	0	0	-
O=C(/C=C/Nc1ccc(F)cc1F)c1cccs1	0	0	0	0	0	0	0	0
O=S(=O)(Nc1ccccc1OC(F)F)c1ccc(S(=O)(=O)N2CCCC2)cc1	-	0	0	0	0	0	-	-
CCOc1ccc(C2=Nn3c(nnc3-c3ccccc3OC)SC2)cc1	-	-	-	-	-	0	-	-
CN(C)S(=O)(=O)c1cccc(C(=O)Nc2n[nH]c(C(F)(F)F)n2)c1	-	0	0	0	0	0	-	-
COC(=O)CCN1CCN(S(=O)(=O)c2ccc3c(c2)OCCO3)CC1	-	0	0	0	0	0	-	-
CCCCCNC(=O)c1ccc2c(=O)n(CC3CCCO3)c(=O)[nH]c2c1 (configuration not stated)	0	99	0	104	0	0	0	60
Cc1ccc(C(=O)O/N=C(\N)Cc2cccs2)c(Cl)c1	-	0	0	0	0	0	0	0
COc1ccc(-c2cc3ccccc3cn2)cc1	-	0	0	0	0	0	0	-
Cn1c2ccccc2c(=O)c2ccc(C#CC3(N)CCCCC3)cc21	-	0	0	0	0	0	0	-
Cc1nn(Cc2noc(C(=O)NCC3CCCO3)n2)c(C)c1Br (configuration not stated)	-	0	0	0	0	0	-	-
O=C(Nc1nc2cc3c(cc2s1)OCCO3)c1cccs1	0	0	0	0	0	0	0	0
NS(=O)(=O)c1ccc(CCNC(=O)CNCCc2ccc(C(F)(F)F)cc2)cc1	-	0	0	0	0	0	-	-
CCOC(=O)c1c(N)sc(C(=O)Nc2ccccc2F)c1C	0	0	0	0	0	0	0	-
COc1ccc(-c2nc(-c3ccncc3)no2)c(OC)c1	-	0	0	0	0	0	0	0
CCOC(=O)c1c(C)[nH]c(C(=O)COC(=O)CNC(=O)c2ccc(Cl)cc2)c1C	0	0	0	0	0	0	-	-
O=C(/C=C/Nc1ccc(F)cc1F)c1ccc(Br)cc1	-	0	0	0	0	0	0	0
SMILES	CHOP inhibitor	Jurkat NFkB inh	UPR CHOP act	697 NFkB inh	UPR XBP1 act	Gli-Sufu block	Jurkat NFkB conf	697 NFkB conf
CCOC(=O)c1sc(NC(=O)Nc2ccccc2)cc1C	0	0	0	0	0	0	0	-
COc1ccc2c(c1OC)CN1CCc3cc4c(cc3[C@@H]1[C@@H]2O)OCO4	0	0	0	0	0	0	-	-
Cc1nc(SCC(=O)N2CCN(C(=O)c3cccs3)CC2)c2c(C)c(C)sc2n1	-	0	0	0	0	0	-	-
COC(=O)c1c(-c2cccnc2)csc1NC(=O)c1cc(C)on1	0	0	0	0	0	0	0	-
O=[N+]([O-])c1cc(C(F)(F)F)ccc1Oc1cccnc1[N+](=O)[O-]	0	0	0	0	0	0	-	-
COc1ccccc1C(=O)Nc1ccc2c(c1)nc(CCNC(C)=O)n2C	0	0	0	0	0	0	-	-
CCN(Cc1ccccc1)c1ccc(/C=C(\C#N)c2ccccn2)cc1	0	0	0	0	0	0	0	0
CCOc1ccc(C(=O)Nc2ccc(N3CCN(C(C)=O)CC3)cc2)cc1[N+](=O)[O-]	0	0	0	0	0	0	-	-
Cc1ccc[n+](CC(=O)/C=C2\N(C)c3ccccc3C2(C)C)c1	0	55.4	0	48.3	0	0	0	0
CCN(CC)c1ccc2cc(C(N)=O)c(=O)oc2c1	0	0	0	0	0	0	-	-
O=C(CCN1C(=O)NC2(CCCC2)C1=O)Nc1ccc(-c2nc3ccccc3s2)cc1	-	0	0	0	0	0	0	0
CCOc1ccc2nc(NC(=S)N(C)C)sc2c1	0	0	0	0	0	0	0	0
COc1ccc(CCNc2ncnc3sc(C)cc23)cc1OC	-	61	0	68	0	69	73	83
CCOc1cccc(C(=O)Nc2ccccc2C(=O)N2CCOCC2)c1	-	0	0	0	0	0	-	-
Cc1cc(C)cc(NC(=O)c2cc(C)n(Cc3cccs3)c2C)c1	0	93	0	0	0	0	97	0
O=C(CN1C(=O)c2ccccc2S1(=O)=O)c1ccc2c(c1)OCCO2	94	94	0	93	0	94	92	92
O=C(Nc1ccc2ccccc2c1)c1ccccc1O	-	0	0	0	0	0	-	0
Nc1nc(-c2ccc3ccccc3c2)cs1	0	0	0	0	0	0	0	-
Cc1cc(C(=O)Nc2sc(C)c(-c3ccc(F)cc3)c2C(N)=O)no1	0	0	0	0	0	0	0	0
COc1ccc(-c2cc(-c3ccccc3)no2)cc1	-	0	0	0	0	0	0	0
Cc1cc(C)c(C2=CC(=O)C[C@H](c3ccc4c(c3)OCO4)C2)c(C)c1	-	0	0	0	0	0	-	-
COCC(C)Nc1ncnc2c1cnn2-c1ccc(Cl)cc1 (configuration not stated)	0	0	0	0	0	0	0	-
Brc1ccc(-c2nnc(-c3ccccc3Br)o2)cc1	0	0	0	0	0	0	0	0
COc1ccc(NC(=O)CC2C(=O)N(c3ccc(Cl)cc3)C(=S)N2CCc2ccccn2)cc1 (configuration not stated)	0	0	0	0	0	0	-	-
